# Screening results from PubChem.
# FGF22 binding: binders of recombinant human FGF22 by thermal shift | 340,000 tested, 1.5% active | SYPRO orange fluorescence; percent of sucrose octasulfate shift, DMSO zero | Q9HCT0 | activity (Tm shift, normalised), % at 9.99 µM | AID 651658;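 active = mean Tm shift, scaled 0 neutral to 100 positive control, at about 1.3% or above, every replicate too, limit read from the data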
# FN deposition inh: fibronectin deposition inhibition; AH1F fibroblasts, Alexa488-fibronectin deposition fluorescence, overnight; inhibition, % at 12.6 µM; 350,000 tested, 0.086% active; AID 743247;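 active = mean inhibition across replicates of 30% or more, regardless of how many single replicates reach that level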;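 note: positive control wells lacked labelled fibronectin entirely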
#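 Assay system: AH1F fibroblasts assembling fluorescent fibronectin matrix; Amount: 10000 AH1F cells per well; Buffer or medium: DMEM, 2% serum; Probe or stimulus: Alexa488-fibronectin, 24 nM final in well; Doses: single compound dose, delivered by pin transfer; Incubation: 1 h adhesion, overnight exposure; Measured by: fluorescence 485/525 nm; Read-out: fibronectin deposition inhibition.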
# PGC1a acetyl inh: modulators of PGC1a acetylation. U2OS PGC1a acetylation, AlphaScreen anti-acetyl-lysine; with virally co-expressed GCN5 acetyltransferase. inhibition, % at 15.6 µM. AID 651687. 350,000 tested, 0.17% active;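 active = every replicate shows inhibition of at least 40%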;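 note: 0% = neutral control wells and 100% = positive control wells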
# SIRT5 block: inhibitors of human sirtuin-5 desuccinylase; Q9NXA8; Purified SirT5, succinyl-peptide AMC, trypsin-coupled fluorescence; inhibition, % at 15 µM; 330,000 tested, 1.1% active; in the data active = inhibition above about 15%
# ERAP1 HTS inh: blocks human ERAP1 aminopeptidase activity; recombinant ERAP1, Leu-AMC fluorescence, 60 min; 340,000 tested, 0.15% active; Q9NZ08; AID 652197; inhibition, % at 10.7 µM;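 active = mean replicate inhibition of at least 30%, or all replicates individually reaching that 30% level; inactive = mean below 30% and not every replicate reaching it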;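 note: 0% = neutral control wells and 100% = L-leucinethiol positive control wells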
# Target sequence (Q9NZ08 whole entry, looked up): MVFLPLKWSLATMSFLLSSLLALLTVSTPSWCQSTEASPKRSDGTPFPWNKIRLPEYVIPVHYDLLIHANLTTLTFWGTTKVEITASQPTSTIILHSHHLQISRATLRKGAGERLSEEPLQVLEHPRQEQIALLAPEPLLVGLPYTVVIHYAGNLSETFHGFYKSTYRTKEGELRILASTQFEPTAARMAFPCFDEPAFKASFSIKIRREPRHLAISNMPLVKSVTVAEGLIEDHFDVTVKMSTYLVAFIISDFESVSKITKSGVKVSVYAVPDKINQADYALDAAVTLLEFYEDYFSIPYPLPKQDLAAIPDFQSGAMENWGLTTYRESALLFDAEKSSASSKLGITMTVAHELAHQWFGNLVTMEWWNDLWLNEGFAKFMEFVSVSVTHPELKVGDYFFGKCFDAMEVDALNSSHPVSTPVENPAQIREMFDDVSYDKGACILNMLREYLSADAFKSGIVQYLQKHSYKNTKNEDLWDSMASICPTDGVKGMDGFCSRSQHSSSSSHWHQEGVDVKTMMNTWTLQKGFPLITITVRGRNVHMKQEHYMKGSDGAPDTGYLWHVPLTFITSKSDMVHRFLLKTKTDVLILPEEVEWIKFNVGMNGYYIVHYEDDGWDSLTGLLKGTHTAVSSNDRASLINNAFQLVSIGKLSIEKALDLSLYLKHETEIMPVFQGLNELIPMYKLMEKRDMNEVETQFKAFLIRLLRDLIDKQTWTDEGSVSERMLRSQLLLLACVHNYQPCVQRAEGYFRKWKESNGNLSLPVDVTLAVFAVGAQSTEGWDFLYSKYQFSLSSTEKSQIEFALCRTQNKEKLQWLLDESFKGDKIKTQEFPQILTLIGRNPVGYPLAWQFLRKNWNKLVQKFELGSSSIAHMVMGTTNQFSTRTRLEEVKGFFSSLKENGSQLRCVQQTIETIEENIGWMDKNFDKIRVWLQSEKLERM
# * hit, by the source's call; nt = no result shown; ! = not active in a repeat. An excerpt weighted towards active compounds, which were near 2.2% of everything screened.
SMILES,FGF22 binding,FN deposition inh,PGC1a acetyl inh,SIRT5 block,ERAP1 HTS inh
CC(C)(C)NC(=O)CN(Cc1cccs1)C(=O)CNS(=O)(=O)c1ccc(F)cc1,43.2*,-2.1,nt,-2.4,0.6
CCCNC(=O)C[C@H]1CC[C@H]2[C@H](COc3ccc(NS(=O)(=O)c4ccccc4C)cc3C(=O)N2C)O1,nt,2.5,-2.5,-1.3,-0.3
CN1C(=O)c2cc(NC(=O)c3ccc(C(F)(F)F)cc3)ccc2OC[C@@H]2O[C@H](CC(=O)NC3Cc4ccccc4C3)CC[C@H]21,0.0,6.0,-2.5,10.1,-1.0
CO[C@@H]1CN(C)C(=O)c2cc(NS(C)(=O)=O)ccc2OC[C@H](C)N(CC2CCOCC2)C[C@H]1C,nt,-3.7,0.6,nt,nt
CCOc1cc(/C=C2\CN(C)C/C(=C\c3ccc(O)c(OCC)c3)C2=O)ccc1O,-0.1,6.6,53.2*,0.4,9.8
COc1ccc(Nc2nnc(-c3ccccc3)c3ccccc23)cc1C(=O)N1CCCCC1,43.0*,4.8,-3.8,1.6,4.9
S=P(N1CC1)(N1CC1)N1CC1,-0.1,-2.7,0.7,-1.7,52.8*
COc1ccc(C)cc1Nc1n[n+](-c2ccccc2)c(-c2ccc(C(=O)O)cc2)s1,44.0*,-4.3,-0.5,1.8,11.4
C[C@@H]1CN([C@@H](C)CO)C(=O)c2cc(NS(=O)(=O)c3ccccc3)ccc2O[C@@H]1CN(C)S(C)(=O)=O,0.6,nt,9.3,3.1,3.9
O=C(Nc1ccc2c(c1)OCO2)N1C[C@@H]2N[C@H](C1)C2c1ccc(C=Cc2ccccc2)cc1 (stereo not given in full),nt,-3.9,-8.3,17.0*!,0.3
O=C(Nc1cccc(N2C(=O)C=CC2=O)c1)c1cccs1,-0.1,-3.8,-20.4,0.1,32.9*
COc1ccc(CCCNC(=O)C2CCC(=O)N(Cc3ccc(Cl)cc3)C2)cc1 (stereo not given),-0.1,1.4,-1.2,31.8*,1.2
C[C@H](CO)N1C[C@H](C)[C@H](CN(C)Cc2ccc(C(F)(F)F)cc2)Oc2ccc(NS(=O)(=O)c3cccs3)cc2C1=O,-0.7,nt,-0.4,16.5*,-2.1
Cn1c(CCC(=O)Nc2ccc(S(C)(=O)=O)cc2)nc2cc(S(=O)(=O)N3CCOCC3)ccc21,0.2,-1.8,-15.1,4.8,3.4
O=Nc1c(O)ccc2cc(S(=O)(=O)O)ccc12,nt,nt,8.4,nt,nt
C[C@@H]1CCCCO[C@@H](CN(C)C(=O)c2ccccc2)[C@H](C)CN([C@H](C)CO)C(=O)c2cc(NS(=O)(=O)c3cn(C)cn3)ccc2O1,nt,2.1,7.6,-0.7,-1.5
CNC[C@H]1OCCCC[C@H](C)Oc2ccc(NC(=O)Nc3cccc4ccccc34)cc2C(=O)N([C@@H](C)CO)C[C@@H]1C,-0.3,nt,-45.1,-2.6,-4.8
O=C(c1ccc(F)cc1)N1CC(=O)N2[C@@H](CO)[C@H](c3ccc(C#CCC4CCCC4)cc3)[C@@H]2C1,-0.4,1.5,2.7,15.6*,nt
CN1CCN(C(=O)C[C@@H]2C[C@H]3c4cc(NC(=O)Nc5ccc(F)cc5)ccc4O[C@H]3[C@@H](CO)O2)CC1,-0.5,4.1,-5.2,-0.2,-0.9
CO[C@H]1CC[C@H]2CCN(C)C(=O)C[C@@H](c3ccccc3)CN(C)C(=O)c3cccc(C#N)c3OC[C@H]1O2,-0.1,-1.1,nt,-1.0,0.4
Cc1ccc(S(=O)(=O)Nc2ccc3c(c2)C(=O)N([C@@H](C)CO)C[C@@H](C)[C@@H](CN(C)S(=O)(=O)c2ccc(Cl)cc2)OCCCC[C@H](C)O3)cc1,nt,1.7,-2.9,nt,nt
Cc1c(Nc2ccc(C=O)cc2)c(=O)n(-c2ccccc2)n1C,42.9*,5.1,-3.0,3.4,-0.1
CN(C(=O)C1Cc2c(-c3ccc(Cl)cc3)ccnc2O1)c1ccccc1 (stereo not given),24.8*,-1.3,nt,-1.7,2.1
COc1nc(N2CCOCC2)nc(-n2cccc2)n1,nt,nt,nt,22.6*,-0.5
C[C@@H]1CN([C@@H](C)CO)C(=O)Cc2cc(NS(=O)(=O)c3ccc(F)cc3)ccc2O[C@@H]1CN(C)CC1CC1,0.0,-1.9,-6.8,-6.0,-0.5
SMILES,FGF22 binding,FN deposition inh,PGC1a acetyl inh,SIRT5 block,ERAP1 HTS inh
C[C@H](CO)N1C[C@H](C)[C@H](CN(C)C(=O)NC2CCCCC2)OCCCC[C@H](C)Oc2ccc(NC(=O)C3CCCCC3)cc2C1=O,0.2,nt,7.6,4.1,-1.2
C[C@H]1CN([C@@H](C)CO)C(=O)c2cc(C#Cc3ccccc3F)cnc2O[C@H]1CN(C)C(=O)Cc1cccnc1,-0.1,nt,3.6,1.6,4.0
Cn1ccs/c1=N\C(=O)Nc1cccc(Cl)c1,42.9*,-7.7,nt,-1.9,-2.3
CN1c2ccc(C3=CCCCC3)cc2[C@H]2[C@H](CCN2C(=O)C2CC2)[C@@H]1CO,nt,nt,38.5,19.6*,0.9
Cc1cc(C)n2nc(C(=O)N3CCOCC3)nc2n1,nt,-7.8,-42.8,nt,nt
C[C@H]1CCCCO[C@@H](CN(C)C(=O)Nc2ccccc2)[C@@H](C)CN([C@@H](C)CO)C(=O)c2cc(NC(=O)NC3CCCCC3)ccc2O1,nt,7.6,5.0,4.0,-2.1
CCCc1cn(CC[C@@H]2CC[C@@H](NC(=O)CCN3CCCCC3)[C@@H](CO)O2)nn1,0.1,10.9,-1.8,4.3,2.1
O=C(O)C[C@@H]1C[C@@H]2c3cc(NC(=O)c4ccc5c(c4)OCO5)ccc3O[C@@H]2[C@@H](CO)O1,-0.5,2.0,8.0,2.4,-2.7
CC1CCCN(C(=O)COC(=O)C2CCN(S(=O)(=O)c3c(Cl)cccc3Cl)CC2)C1 (stereo not given),0.1,0.3,2.4,18.2*,-0.1
O=C(c1ccccn1)N1CC2(C1)[C@@H](c1ccccc1)[C@@H](CO)N2Cc1ccc(Cl)cc1,-0.3,nt,-6.5,2.1,-2.7
CO[C@@H]1CN(C)C(=O)c2cc(NC(=O)C3CCC3)ccc2OC[C@@H](C)N(C(=O)Nc2ccc(C(F)(F)F)cc2)C[C@H]1C,-0.2,-24.5,nt,11.1,0.8
Cc1ccccc1NCC(=O)N/N=C\c1ccc2c(c1)OCO2,44.0*,-4.4,nt,-1.1,-0.8
OC(Cc1ccccc1Br)c1ncc(-c2ccc(Cl)cc2)[nH]1 (stereo not given),2.7*,0.7,nt,0.9,6.2
O=C(O)c1cc2nc3c(c(C(F)(F)F)n2n1)CCCC3,43.4*,-11.7,-40.9,0.4,-1.2
COc1cccc(CN(C)CC(=O)Nc2ccccc2N2CCOCC2)c1OC,42.5,-11.7,nt,-2.5,-1.0
O=C(O)C1Cc2[nH]cnc2C(c2ccc(F)cc2)N1 (stereo not given),43.1*,-1.1,nt,-1.4,2.7
